This passage reports Ki, Ratio and inhibition results from ChEMBL document CHEMBL1127446, “Structure-activity relationships of 1,2,4-triazolo[1,5-a] quinoxalines and their 1-deaza analogues imidazo[1,2-a]quinoxalines at the benzodiazepine receptor” (J Med Chem, 1994).

In assay [1] the target is GABA-A receptor; anion channel. The assay is described as follows: Binding affinity to BZR receptor on bovine cerebral cortex by [3H]flunitrazepam displacement. Format: tissue-based. A digest of the protocol: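 Compounds first screened at 10 μM, then IC50 from log-probit plots and Ki derived from it. Ki given as mean ± SEM of four determinations.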
Assay [2] deals with T1, GABA-A receptor; anion channel (Bos taurus) (UniProt P10063+P08220+P20237+P08219+P10064+P22300). The assay is described as follows: GABA ratio is measured by IC50 (compound)/IC50 (compound at 10 uM GABA. Type of assay: protein-complex assay. The method in brief: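 [³H]flunitrazepam (0.2 nM) displacement in bovine brain membranes; IC50 from log-probit plots, measured without and with 10 μM GABA. Ratio = IC50 without GABA / IC50 with GABA, from five independent experiments; compounds dissolved in DMSO.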

The target of assay [3] is T1, GABA-A receptor; anion channel (Bos taurus). The assay can be described thus: Binding affinity to BZR receptor of bovine cerebral cortex by [3H]flunitrazepam displacement at 10 uM. Type of assay: tissue-based. The method in brief: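 Percent inhibition of specific binding measured with test compound at 10 μM, dissolved in DMSO.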

The Ki is the equilibrium dissociation constant of an inhibitor or competing ligand from its target. A high value points to weaker binding. `Oc1nc2ccc(Cl)cc2n2nc(-c3ccco3)nc12` came in with a Ki in assay [1] of 0.0145 µM. For the same molecule, the Ratio in assay [2] was found to be 0.67.

Consider `Oc1nc2ccc(Cl)cc2n2nc(-c3cccs3)nc12`, for which the Ratio in assay [2] amounted to 1.09.

For the molecule `Oc1nc2ccc(Cl)cc2n2nc(-c3ccccc3F)nc12`, the Ki in assay [1] was 0.0029 µM. Further, in assay [2], the Ratio turned out to be 0.77. Take `Oc1ccc(-c2nc3c(O)nc4ccc(Cl)cc4n3n2)cc1`: the inhibitory constant (Ki) in assay [1] amounted to 0.0298 µM. Besides, the Ratio in assay [2] is 0.88. Molecule `Oc1nc2ccccc2n2nc(-c3ccccc3F)nc12` registered a Ki in assay [1] of 0.0089 µM. Also, in assay [2], the Ratio was 1.04. Regarding `O=c1[nH]c2ccc(Cl)cc2n2nc(-c3cccs3)nc12`, the Ki in assay [1] worked out at 0.0174 µM.

Turning to `COc1ccc(-c2nc3c(O)nc4ccccc4n3n2)cc1`, the Ki in assay [1] turned out to be 0.0878 µM. For the same molecule, in assay [2], the Ratio was determined as 1.04. For the molecule `Oc1nc2ccccc2n2cc(-c3ccccc3)nc12`, the Ki in assay [1] turned out to be 0.0423 µM. In addition, the Ratio in assay [2] amounted to 1.36. As for `Oc1nc2ccccc2n2nc(-c3ccco3)nc12`, the Ki in assay [1] turned out to be 0.0712 µM. Besides, the Ratio in assay [2] was 1.05.

`Oc1nc2ccc(Br)cc2n2nc(-c3ccco3)nc12` showed an inhibition constant Ki in assay [1] of 0.0132 µM. Further, the Ratio in assay [2] stood at 0.77. `Oc1nc2ccccc2n2nc(-c3cccs3)nc12` registered a Ki in assay [1] of 0.0218 µM. Moreover, the Ratio in assay [2] came to 0.92. `COc1ccc(-c2nc3c(=O)[nH]c4ccc(Cl)cc4n3n2)cc1` registered a Ki in assay [1] of 0.0054 µM.

In the case of `COc1ccc(-c2nc3c(O)nc4ccc(Cl)cc4n3n2)cc1`, in assay [2], the Ratio came out at 1.03. As to `Oc1nc2ccc(Cl)cc2n2nc(-c3ccsc3)nc12`, the Ratio in assay [2] turned out to be 0.8. As for `O=c1[nH]c2ccc(Cl)cc2n2nc(-c3ccsc3)nc12`, the Ki in assay [1] was found to be 0.0159 µM. In the case of `Oc1ccc(-c2nc3c(O)nc4ccccc4n3n2)cc1`, in assay [1], the affinity, expressed as Ki, was 0.0675 µM. The Ratio in assay [2] amounted to 0.9. The like results for `COc1ccc(-c2cn3c(n2)c(O)nc2ccccc23)cc1` were, in that order, 0.0564 µM and 1.21. The like results for `Oc1nc2ccccc2n2cc(-c3cccs3)nc12` were, in that order, 0.0159 µM and 1.13. In turn, `Oc1nc2ccc(Cl)cc2n2nc(-c3cccc(F)c3)nc12` showed a Ki in assay [1] of 0.0328 µM. Besides, the Ratio in assay [2] was 0.82. Broadly, the inhibition is the drop in the measured response relative to a control, in per cent. Read a high inhibition as a response far below the control. With `Cn1c(=O)c2nc(-c3ccccc3)cn2c2ccccc21`, in assay [3], the inhibition stood at 2%. The molecule `Oc1nc2ccc(Cl)cc2n2nc(-c3ccoc3)nc12` registered a Ki in assay [1] of 0.0098 µM. Further, the Ratio in assay [2] was found to be 0.84.
